Data set [1] can be described thus: Potency of the drug was evaluated by comparison with Lidocain; potency = ED50 of Lidocaine /ED50 of compound. Format: functional.
Data set [2] can be described thus: Ratio of LD50 to ED50 evaluated for its antiarrhythmic potency. Format: functional, Heart.
Data set [3] can be described thus: Potency of the drug was evaluated by comparison with Lidocain; potency = ED50 of Lidocaine /ED50 of compound. Format: functional.
Data set [4] deals with Mus musculus. The data set can be described thus: Antiarrhythmic activity evaluated in mouse after subcutaneous administration. Format: functional. Particulars: Heart, sc. The gist of the method: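 Male DDY mice (18-22 g), groups of 10, dosed s.c. at 0.1 mL/10 g body weight, three to four doses per compound. ED50 (dose protecting 50% from fibrillation) by Litchfield-Wilcoxon, with 95% confidence limits.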

Data set [5] in a line: Acute toxicity was determined in mice. Particulars: mouse, in vivo. Format: organism-based.
For data set [6], the system named is Mus musculus. The data set can be described thus: Antiarrhythmic activity evaluated in mouse after subcutaneous administration; No effect. The class given is functional, organism-based. Particulars: Heart.

The structures appear in SMILES notation. Activity calls are given as the source filed them. No cut-off for these calls is given here.

`COc1ccc(OC)c(NC(=O)CC23CCCN2CCC3)c1` returned a Potency in data set [1] of 0.44. Moreover, the Ratio in data set [2] came out at 2.26.
As a reminder, the ED50 is the dose that gives a 50% effect, or the effect in half of the subjects. Consider `Nc1ccccc1NC(=O)CC12CCCN1CCC2`, for which the Potency in data set [3] was 0.9. This molecule displayed an ED50 in the data set on Mus musculus [4] of 100 mg/kg. Moreover, the Ratio in data set [2] is recorded as 6.33.
Molecule `COc1ccc(NC(=O)CC23CCCN2CCC3)cc1` gave a Potency in data set [1] of 0.6. For the same molecule, the Ratio in data set [2] is reported as 4.8.
For the molecule `O=C(CC12CCCN1CCC2)Nc1ccccc1Cl`, in the data set on Mus musculus [4], the ED20 is 100 mg/kg.
`Cc1ccccc1NC(=O)CC12CCCN1CCC2` returned an ED40 in the data set on Mus musculus [4] of 100 mg/kg.
Molecule `Cc1cccc(NC(=O)CC23CCCN2CCC3)c1C` came in with a Potency in data set [1] of 0.56. For the same molecule, the Ratio in data set [2] is on record as 7.33.
Regarding `Cc1cccc(C)c1NC(=O)CC12CCCN1CCC2`, the Potency in data set [1] was 1.51.
In data set [1], `Cc1ccc(C)c(NC(=O)CC23CCCN2CCC3)c1` had a Potency of 0.5. The Ratio in data set [2] came out at 5.56.
The matching figures for `O=C(CC12CCCN1CCC2)Nc1ccccc1Br`: 0.76 and 7.54.
In turn, `O=C(CC12CCCN1CCC2)Nc1c(Cl)cccc1Cl` registered an ED20 in the data set with Mus musculus [4] of 100 mg/kg.
In the data set on Mus musculus [4], `COc1cccc(NC(=O)CC23CCCN2CCC3)c1` had an ED40 of 100 mg/kg.
As a reminder, the LD50 is the dose at which mortality reaches 50%. In the data set on Mus musculus [4], `Cc1cccc(C)c1NC(=O)C12CCCN1CCC2` showed an ED20 of 100 mg/kg. In addition, the LD50 in data set [5] came to 603 mg/kg.
`CCN(CC)CC(=O)Nc1c(C)cccc1C` [LIDOCAINE] gave a Potency in data set [1] of 1. In the data set with Mus musculus [4], it took a dose of 29 mg/kg to reach the 50% effect level (ED50).
For the molecule `CCc1cccc(CC)c1NC(=O)CC12CCCN1CCC2`, the Potency in data set [1] amounted to 1.41. In addition, the Ratio in data set [2] is 9.93.
`Cc1ccc(NC(=O)CC23CCCN2CCC3)cc1C` gave a Potency in data set [1] of 0.47. Also, in data set [2], the Ratio came to 7.36.
Consider `Cc1ccc(NC(=O)CC23CCCN2CCC3)cc1`, for which the ED20 with Mus musculus [4] turned out to be 100 mg/kg.
On to `COc1ccccc1NC(=O)CC12CCCN1CCC2`, for which the ED40 in the data set with Mus musculus [4] turned out to be 100 mg/kg.
As for `Nc1ccc(NC(=O)CC23CCCN2CCC3)cc1`, the LD50 in data set [5] came to 12 mg/kg.
In turn, `Cc1cc(C)c(NC(=O)CC23CCCN2CCC3)c(C)c1` registered a Potency in data set [1] of 1.22. Besides, the Ratio in data set [2] was found to be 9.09.
`Cc1cc(C)cc(NC(=O)CC23CCCN2CCC3)c1` yielded a Potency in data set [1] of 0.69. Moreover, the Ratio in data set [2] was found to be 6.83.
Regarding `O=C(CC12CCCN1CCC2)Nc1ccccc1`, the ED50 result in the data set with Mus musculus [6] was “inactive”.

The values are drawn from ChEMBL document CHEMBL1123007, “New antiarrhythmic agents. N-aryl-8-pyrrolizidinealkanamides” (J Med Chem, 1985).
